# Measured values from ChEMBL document CHEMBL1149266, “2,3-diaminopyridine bradykinin B1 receptor antagonists” (J Med Chem, 2004).
# Assays:
# [1] = Clearance in Sprague-Dawley rat at 2 mg/kg, iv; format: ADME, organism-based; parameters: dose 2 mg/kg, route intravenous; conditions: in vivo
# B1 bradykinin receptor [2] = biological target: T1, B1 bradykinin receptor (Homo sapiens, UniProt P46663); assay: Displacement of [3H]des-arg10, leu9-kallidin from human bradykinin B1 receptor expressed in CHO cells; format: cell-based
# T1 sequence (P46663 whole entry): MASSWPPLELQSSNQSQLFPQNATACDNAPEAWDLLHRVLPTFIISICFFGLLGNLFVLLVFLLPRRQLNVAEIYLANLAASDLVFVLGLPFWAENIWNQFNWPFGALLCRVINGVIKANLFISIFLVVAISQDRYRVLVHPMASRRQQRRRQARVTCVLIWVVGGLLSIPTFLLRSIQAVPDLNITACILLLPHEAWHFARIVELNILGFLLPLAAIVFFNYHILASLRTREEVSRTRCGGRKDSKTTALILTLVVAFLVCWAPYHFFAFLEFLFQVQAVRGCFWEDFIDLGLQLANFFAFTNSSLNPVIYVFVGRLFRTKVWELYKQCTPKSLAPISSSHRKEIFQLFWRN
# Procedure, shortened: (§1)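 Radioligand binding using CHO cells that stably express the human B1 or B2 receptor, with the appropriate radioligand for each; Ki in nM.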
# [3] = Half life in mongrel dog at 1 mg/kg, iv; format: ADME, organism-based, Canis lupus familiaris; parameters: dose 1 mg/kg, route intravenous; conditions: in vivo
# [4] = Oral bioavailability in mongrel dog at 3 mg/kg, po; format: ADME, organism-based, Canis lupus familiaris; conditions: in vivo
# [5] = Half life in Sprague-Dawley rat at 2 mg/kg, iv; format: ADME, organism-based; parameters: dose 2 mg/kg, route intravenous; conditions: in vivo
# [6] = Oral bioavailability in Sprague-Dawley rat at 10 mg/kg, po; format: ADME, organism-based; conditions: in vivo
# [7] = Clearance in mongrel dog at 1 mg/kg, iv; format: ADME, organism-based, Canis lupus familiaris; parameters: dose 1 mg/kg, route intravenous; conditions: in vivo
# B1 bradykinin receptor [8] = biological target: T1, B1 bradykinin receptor; assay: Antagonist activity at bradykinin B1 receptor expressed in CHO cells assessed as inhibition of des-arg10-kallidin-induced increase in cytosolic calcium level by FLIPR assay; format: functional, cell-based
# Procedure, shortened: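 FLIPR functional assay using functionally active human B1 receptors; IC50 in nM.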
# B1 bradykinin receptor [9] = biological target: T2, B1 bradykinin receptor (Oryctolagus cuniculus, UniProt P48748); assay: Binding affinity to rabbit bradykinin B1 receptor
# T2 sequence (P48748 whole entry): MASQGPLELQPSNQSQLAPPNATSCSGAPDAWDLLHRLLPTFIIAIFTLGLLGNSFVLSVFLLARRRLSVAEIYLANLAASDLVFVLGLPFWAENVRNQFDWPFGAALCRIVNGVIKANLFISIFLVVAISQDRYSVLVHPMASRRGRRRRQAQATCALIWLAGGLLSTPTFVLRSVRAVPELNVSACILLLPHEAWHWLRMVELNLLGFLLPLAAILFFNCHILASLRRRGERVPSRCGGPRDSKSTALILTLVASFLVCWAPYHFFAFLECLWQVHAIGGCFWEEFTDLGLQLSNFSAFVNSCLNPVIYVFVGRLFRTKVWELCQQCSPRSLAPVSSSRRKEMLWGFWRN
# Procedure, shortened: (§2)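 Radioligand binding at rat or rabbit B1 receptor; Ki in nM. Values are the average of at least two experiments, with ±25% interassay variability.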
# B1 bradykinin receptor [10] = biological target: T2, B1 bradykinin receptor; assay: Activity at rabbit bradykinin B1 receptor assessed by FLIPR assay; format: functional
# Procedure, shortened: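 FLIPR functional assay using functionally active rabbit B1 receptors; IC50 in nM. Values are the average of at least two experiments, with ±30% interassay variability.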
# Oryctolagus cuniculus = assay: Antinociceptive effect against CFA-induced hyperalgesia in iv dosed New Zealand rabbit model by spinal nociceptive reflex assay; format: functional; conditions: read-out: ID50 (the source's name)
# Procedure, shortened: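 CFA was used to induce mechanical hyperalgesia in the rabbit hind paw. The read-out was inhibition of the spinal nociceptive reflex to a noxious pinch of the inflamed paw. Antagonist was dosed iv over a dose range, giving an ID50 (mg/kg). Three rabbits per experiment.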
# B1 bradykinin receptor [11] = biological target: T3, B1 bradykinin receptor (Rattus norvegicus, UniProt P97583); assay: Displacement of [3H]des-arg10 kallidin from rat bradykinin B1 receptor expressed in CHO cells; format: cell-based; procedure, shortened: as §2
# T3 sequence (P97583 whole entry): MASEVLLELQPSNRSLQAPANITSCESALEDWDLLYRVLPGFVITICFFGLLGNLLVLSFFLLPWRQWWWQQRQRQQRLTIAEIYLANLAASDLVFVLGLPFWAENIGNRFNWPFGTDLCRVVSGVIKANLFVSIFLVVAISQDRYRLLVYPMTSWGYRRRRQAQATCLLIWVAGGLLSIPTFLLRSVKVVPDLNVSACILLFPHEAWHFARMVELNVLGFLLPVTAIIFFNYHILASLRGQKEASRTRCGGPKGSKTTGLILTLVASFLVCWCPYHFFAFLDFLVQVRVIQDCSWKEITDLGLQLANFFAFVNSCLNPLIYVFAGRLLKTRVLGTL
# [12] = biological target: T4, B1 bradykinin receptor (Oryctolagus cuniculus) (UniProt P48748); assay: Inhibition of desArg9-bradykinin-induced decrease in mean arterial blood pressure in iv dosed New Zealand white rabbit; format: functional, organism-based
# T4 sequence (whole entry): T2 sequence (P48748 whole entry)
# Procedure, shortened: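 Rabbits received iv LPS to induce vascular B1 receptors. The depressor blood pressure response to DABK (1 μg/kg iv) was recorded. Rising iv doses of antagonist were given as pretreatment before repeated DABK doses, giving an AD50 (mg/kg). Three rabbits per experiment.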
# B2 bradykinin receptor = biological target: T5, B2 bradykinin receptor (Homo sapiens, UniProt P30411); assay: Displacement of [3H]bradykinin from human bradykinin B2 receptor expressed in CHO cells; format: cell-based; procedure, shortened: as §1
# T5 sequence (P30411 whole entry): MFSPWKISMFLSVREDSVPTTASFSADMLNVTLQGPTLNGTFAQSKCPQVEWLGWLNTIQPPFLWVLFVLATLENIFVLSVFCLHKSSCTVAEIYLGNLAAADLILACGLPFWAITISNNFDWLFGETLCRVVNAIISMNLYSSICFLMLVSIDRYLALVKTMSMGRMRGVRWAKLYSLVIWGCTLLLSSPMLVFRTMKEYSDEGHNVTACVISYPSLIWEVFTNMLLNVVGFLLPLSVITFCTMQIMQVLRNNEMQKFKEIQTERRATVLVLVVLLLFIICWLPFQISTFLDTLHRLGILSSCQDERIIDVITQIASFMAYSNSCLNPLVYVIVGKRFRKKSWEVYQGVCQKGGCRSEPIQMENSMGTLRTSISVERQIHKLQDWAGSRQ
SMILES,clearance [1] [mL/min/kg],Ki (B1 bradykinin receptor [2]),half-life [3] [h],bioavailability [4] [%],half-life [5] [h],bioavailability [6] [%],clearance [7] [mL/min/kg],IC50 (B1 bradykinin receptor [8]),Ki (B1 bradykinin receptor [9]),IC50 (B1 bradykinin receptor [10]),Ki (B1 bradykinin receptor [11]),Ki (B2 bradykinin receptor) [nM],ED50 (Oryctolagus cuniculus) [mg/kg],AD50 [12] [mg/kg]
Cc1nc(-c2c(F)cccc2-c2ccc([C@@H](C)Nc3nccc(Cl)c3NC(=O)CC#N)cc2)no1,4.9,0.7 nM (antagonist),2,25,12.9,50,5.9,0.78 nM (antagonist),–,–,–,–,–,–
C[C@@H](Nc1nccc(Cl)c1NC(=O)CC#N)c1ccc(-c2cccc(F)c2-c2nnn(C)n2)cc1,9,0.5 nM (antagonist),3.8,69,7.8,73,2.4,1.17 nM (antagonist),3 nM (antagonist),3.9 nM (antagonist),119 nM (antagonist),–,3.1,0.28
COC(=O)c1ccc(C)cc1-c1ccc([C@@H](C)Nc2nccc(C)c2NC(=O)CC#N)cc1,42,1.2 nM (antagonist),–,–,0.6,21,–,1.4 nM (antagonist),–,–,–,> 10000,–,–
CCCCC(=O)Nc1cccnc1NCc1ccc(-c2ccccc2C(=O)OC)cc1,–,200 nM (antagonist),–,–,–,–,–,–,–,–,–,–,–,–
C[C@@H](Nc1nccc(Cl)c1NC(=O)CC#N)c1ccc(-c2cccc(F)c2-c2nnnn2C)cc1,–,6 nM (antagonist),–,–,–,–,–,–,41.5 nM (antagonist),–,12 nM (antagonist),–,–,–
Cc1noc(-c2c(F)cccc2-c2ccc([C@@H](C)Nc3nccc(Cl)c3NC(=O)CC#N)cc2)n1,9.5,0.5 nM (antagonist),2.1,14,8.8,62,7.3,0.94 nM (antagonist),2.7 nM (antagonist),12.3 nM (antagonist),81 nM (antagonist),–,–,–

# More lines, main results first:
clearance [1] [mL/min/kg],Ki (B1 bradykinin receptor [2]),half-life [3] [h],bioavailability [4] [%],half-life [5] [h],bioavailability [6] [%],clearance [7] [mL/min/kg],IC50 (B1 bradykinin receptor [8]),Ki (B1 bradykinin receptor [9]),IC50 (B1 bradykinin receptor [10]),Ki (B1 bradykinin receptor [11]),Ki (B2 bradykinin receptor) [nM],SMILES,ED50 (Oryctolagus cuniculus) [mg/kg],AD50 [12] [mg/kg]
25,0.8 nM (antagonist),0.9,2,0.5,6,5.5,1.5 nM (antagonist),–,–,–,–,COC(=O)c1ccc(Cl)cc1-c1ccc([C@@H](C)Nc2nccc(Cl)c2NC(=O)CC#N)cc1,–,–
11,0.4 nM (antagonist),2.7,34,2.1,50,9,0.25 nM (antagonist),0.69 nM (antagonist),2.4 nM (antagonist),35.3 nM (antagonist),–,COC(=O)c1c(F)cccc1-c1ccc([C@@H](C)Nc2nccc(Cl)c2NC(=O)CC#N)cc1,2.1,0.57
36,1.1 nM (antagonist),–,–,1.8,52,–,–,–,–,–,–,C[C@@H](Nc1nccc(Cl)c1NC(=O)CC#N)c1ccc(-c2cccc(F)c2C(F)(F)F)cc1,–,–
8.3,2 nM (antagonist),–,–,0.9,80,–,–,–,–,–,–,C[C@@H](Nc1nccc(Cl)c1NC(=O)CC#N)c1ccc(-c2cccc(F)c2C#N)cc1,–,–
24,0.7 nM (antagonist),6.3,23,1.3,43,8.7,0.85 nM (antagonist),1.1 nM (antagonist),7.2 nM (antagonist),35.7 nM (antagonist),–,COC(=O)c1c(Cl)cccc1-c1ccc([C@@H](C)Nc2nccc(Cl)c2NC(=O)CC#N)cc1,0.9,0.8
